Assay results pooled from the literature.
Each line is one published result; the experiments were not run side by side.
Target: Serine/threonine-protein kinase/endoribonuclease IRE1 (ERN1, Homo sapiens, UniProt O75460)

The remaining binding of CN(C)c1nccc(-c2cnn3ncccc23)n1 is reported as 100% (binding; 1 µM).
With CNCc1ccccc1-c1csc([C@@H](C)Nc2nc(C)nc3cc(OC)c(OC)cc23)c1 the remaining binding was 100% (cell-free assay, competition with immobilised ligand; 1 µM).
Cc1cnc(Nc2ccc(C(=O)N3CCC(N4CCCC4)CC3)cc2)nc1-c1cc2ccccc2s1 has a remaining binding of 24% (binding, competition with immobilised ligand; 1 µM).
With Cc1cc(NC(=O)c2cccc(S(F)(F)(F)(F)F)c2)cc(-n2ccn3nc(-c4cccnc4)cc23)c1 the remaining binding was 99.2% (cell-free assay, competition with immobilised ligand; 1 µM).
For C[C@@H](c1ccc(-n2cnc3c(N)ncnc32)cc1)N1CCc2nn(C)c(Cc3ccccc3)c2C1=O, the remaining binding was 72% (binding, competition with immobilised ligand; 0.1 µM).
For Cc1cnn2ncc(-c3ccnc(N(C)C)n3)c2c1, the remaining binding was 100% (binding; 1 µM).
O=C(c1ccc(Nc2nccc(-c3cc4ccccc4s3)n2)cc1)N1CCC(N2CCCC2)CC1 gave a remaining binding of 41% (binding, competition with immobilised ligand; 1 µM).
CS(=O)(=O)N1CCCC(NC(=O)[C@H](CCC2CCCCC2)NC(=O)c2ccc(CNc3ncnc4c3nnn4-c3ccccc3)cc2)C1 (stereo partly drawn) gave a remaining binding of 100% (cell-free assay, competition with immobilised ligand; 0.1 µM).
The remaining binding of O=C(NCCCN1CCOCC1)c1ccc(Nc2ncc(Cl)c(-c3ccc(Cl)s3)n2)cc1 is reported as 27% (binding, competition with immobilised ligand; 1 µM).
Nc1ncc2c(n1)-c1c([nH]c3ccc(C#CC4CC4)cc13)CCCC2 gave a remaining binding of 100% (binding, competition with immobilised ligand; 1 µM).
The remaining binding of COc1cnc(Nc2cccc(S(N)(=O)=O)c2)nc1N1CCN(c2ccccc2)C(=O)C1 is reported as 78% (binding, competition with immobilised ligand; 1 µM).
With CCCCN(CCCC)C(=O)CN1C[C@@H](c2cc(OC)c3c(c2)OCO3)[C@H](C(=O)O)[C@H]1CC(C)(C)CCC the remaining binding was 100% (cell-free assay, competition with immobilised ligand; 1 µM).
O=C(Nc1c[nH]nc1C(=O)NC1CCNCC1)c1cc(F)cc(F)c1 has a remaining binding of 86% (binding, competition with immobilised ligand; 1 µM).
N[C@@H]1CCN(c2nccc(-c3cnn4ncccc34)n2)C1 gave a remaining binding of 100% (binding; 1 µM).
With FC(F)(F)Oc1cccc(-c2cnc3ccc(-c4ccncc4)nn23)c1 the remaining binding was 79% (cell-free assay, competition with immobilised ligand; 5 µM).
For c1cnn2ncc(-c3ccnc(N4CCC45COC5)n3)c2c1, the remaining binding was 69% (binding; 1 µM).
C=CC(=O)N1CCC(C(=O)NCC(=O)N2CCN(c3nc(-c4cnc(N)nc4C(F)F)nc(N4CCOCC4)n3)CC2)CC1 gave a remaining binding of 100% (binding, competition with immobilised ligand; 1 µM).
CNC(=O)Nc1ccc2c(c1)CC[C@@]21OC(=O)N(CC(=O)N(Cc2ccc(F)cc2)[C@@H](C)C(F)(F)F)C1=O has a remaining binding of 56% (cell-free assay, competition with immobilised ligand; 1 µM).
CN(C)c1nccc(-c2cnc3ncccn23)n1 gave a remaining binding of 60% (binding; 1 µM).
CCC(=O)N[C@H]1CC[C@@H](C(=O)N(C)c2ccc(-c3nc4ccccc4o3)cc2)C1 has a remaining binding of 91% (cell-free assay, competition with immobilised ligand; 1 µM).
The remaining binding of F[C@@H]1CCN(c2nccc(-c3cnn4ncccc34)n2)C1 is reported as 83% (binding; 1 µM).
